{"source": "paper PMC3448790", "about": "(Biochemistry, 2012)", "molecules": {"B1": {"name": "cdB3 ΔL1 (cdB3 with loop 1, residues 63–73, replaced by a diglycine bridge) (domain or fragment, human)", "chain": "MEELQDDYEDMMEENLEQEEYEDPDIPESQMEEPAAHDTEATATDYHTTSHPGTHKVYVELQGGRWMEAARWVQLEENLGENGAWGRPHLSHLTFWSLLELRRVFTKGTVLLDLQETSLAGVANQLLDRFIFEDQIRPQDREELLRALLLKHSHAGELEALGGVKPAVLTRSGDPSQPLLPQHSSLETQLFCEQGDGGTEGHSPSGILEKIPPDSEATLVLVGRADFLEQPVLGFVRLQEAAELEAVELPVPIRFLFVLLGPEAPHIDYTQLGRAAATLMSERVFRIDAYMAQSRGELLHSLEGFLDCSLVLPPTDAPSEQALLSLVPVQRELLRRRYQSSPAKPDSSFYKGLDLNGGPDDPLQQTGQLF"}, "B2": {"name": "cytoplasmic domain of band 3 (cdB3), wild type, with COOH-terminal His6-tag (domain or fragment, human)", "chain": "MEELQDDYEDMMEENLEQEEYEDPDIPESQMEEPAAHDTEATATDYHTTSHPGTHKVYVELQELVMDEKNQELRWMEAARWVQLEENLGENGAWGRPHLSHLTFWSLLELRRVFTKGTVLLDLQETSLAGVANQLLDRFIFEDQIRPQDREELLRALLLKHSHAGELEALGGVKPAVLTRSGDPSQPLLPQHSSLETQLFCEQGDGGTEGHSPSGILEKIPPDSEATLVLVGRADFLEQPVLGFVRLQEAAELEAVELPVPIRFLFVLLGPEAPHIDYTQLGRAAATLMSERVFRIDAYMAQSRGELLHSLEGFLDCSLVLPPTDAPSEQALLSLVPVQRELLRRRYQSSPAKPDSSFYKGLDLNGGPDDPLQQTGQLF"}, "B3": {"name": "native cdB3: cytoplasmic domain of band 3 (protein)", "chain": "B2 chain", "modifications": "left off: His6, C-terminal, kept"}, "B4": {"name": "ΔL2 cdb3: mutant cdB3 with a diglycine bridge in place of loop 2 (residues 175–185) (protein)", "chain": "MEELQDDYEDMMEENLEQEEYEDPDIPESQMEEPAAHDTEATATDYHTTSHPGTHKVYVELQELVMDEKNQELRWMEAARWVQLEENLGENGAWGRPHLSHLTFWSLLELRRVFTKGTVLLDLQETSLAGVANQLLDRFIFEDQIRPQDREELLRALLLKHSHAGELEALGGVKGGQPLLPQHSSLETQLFCEQGDGGTEGHSPSGILEKIPPDSEATLVLVGRADFLEQPVLGFVRLQEAAELEAVELPVPIRFLFVLLGPEAPHIDYTQLGRAAATLMSERVFRIDAYMAQSRGELLHSLEGFLDCSLVLPPTDAPSEQALLSLVPVQRELLRRRYQSSPAKPDSSFYKGLDLNGGPDDPLQQTGQLF", "modifications": "left off: His6, C-terminal, kept"}, "B5": {"name": "double loop deleted (ΔL1 + ΔL2) cdB3: combination of loop 1 and loop 2 deletion mutant (protein)", "chain": "MEELQDDYEDMMEENLEQEEYEDPDIPESQMEEPAAHDTEATATDYHTTSHPGTHKVYVELQGGRWMEAARWVQLEENLGENGAWGRPHLSHLTFWSLLELRRVFTKGTVLLDLQETSLAGVANQLLDRFIFEDQIRPQDREELLRALLLKHSHAGELEALGGVKGGQPLLPQHSSLETQLFCEQGDGGTEGHSPSGILEKIPPDSEATLVLVGRADFLEQPVLGFVRLQEAAELEAVELPVPIRFLFVLLGPEAPHIDYTQLGRAAATLMSERVFRIDAYMAQSRGELLHSLEGFLDCSLVLPPTDAPSEQALLSLVPVQRELLRRRYQSSPAKPDSSFYKGLDLNGGPDDPLQQTGQLF", "modifications": "left off: His6, C-terminal, kept"}, "B6": {"name": "cdB3 ΔL1: mutant cdB3 with loop 1 (residues 63–73) replaced by a diglycine bridge (protein)", "chain": "B1 chain", "modifications": "left off: His6, C-terminal, kept"}, "B7": {"name": "mutated ankyrin: D3D4 domain of ankyrin with the four mutations N601D, K611E, E645K, and Q634E (protein)", "chain": "ESGLTPLHVASFMGHLPIVKNLLQRGASPNVSNVKVETPLHMAARAGHTEVAKYLLQNKAKVNAKAKDDQTPLHCAARIGHTNMVKLLLENNANPNLATTAGHTPLHIAAREGHVETVLALLEKEASQACMTKKGFTPLHVAAKYGKVRVAELLLERDAHPNAAGKNGLTPLHVAVHHNNLDIVKLLLPRGGSPHSPAWDGYTPLHIAAEQNQVEVARSLLQYGGSANAESVEGVTPLHLAAQKGHAEMVALLLSKQANGNLGNKSGLTPLHLVAQEGHVPVADVLIKHGVMVDATTRMGYTPLHVASHYGNIKLVKFLLQHQADVNAKTKLGYSPLHQAAQQGHTDIVTLLLKNGASPNEVSSDGTTPLAIAKRLGYISVTDVLKVVTDETSFVLVSDKHRMSFPETVDEILDVSEDEGEELISF", "modifications": "left off: GST, end not stated, kept"}, "B8": {"name": "Wild-type ankyrin: GST fusion construct of the D3D4 domain of ankyrin (protein)", "chain": "B7 chain with D200N, E210K, E233Q, K244E", "modifications": "left off: GST, end not stated, kept"}}, "key": {"human erythrocyte ghosts [1]": {"system": "human erythrocyte ghosts", "test": "Ektacytometry of resealed ghosts", "type": "cell-based", "details": "6 or 15 μM cyclic peptide resealed; elongation index vs shear stress", "outline": "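Washed human red cells from ACD-anticoagulated volunteer blood, with buffy coat and plasma removed, were suspended in PBS/5 mM glucose/2 mM MgCl2 with cyclized test peptide or without (control). Cells were flash-frozen in liquid N2 for 40 s, thawed at room temperature, then resealed 45 min at 37°C. Ghosts were washed in PBS/glucose/0.5% BSA and assessed by ektacytometry as elongation index under gradually increasing shear stress.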"}, "human erythrocyte ghosts [2]": {"system": "human erythrocyte ghosts", "test": "Peptide resealing into red cells, morphology by light microscopy", "type": "cell-based", "details": "peptide 0, 6, 12 or 30 μM resealed 45 min at 37°C; 100x oil immersion"}, "AUC": {"target": "the molecule itself", "test": "AUC"}, "[3]": {"target": "T1, GST-D3D4-ankyrin (GST fusion construct of the D3D4 domain of ankyrin), wild type (human, UniProt P16157 402-827)", "T1 sequence": "B7 chain with D200N, E210K, E233Q, K244E", "test": "pull-down"}, "[4]": {"target": "T1, GST-D3D4-ankyrin (GST fusion construct …)", "test": "pull-down", "remark": "listed apart in the source"}, "GST-ankyrin": {"system": "GST-ankyrin", "type": "binding, human", "details": "GST-ankyrin 1 μM on glutathione-beads; cdB3 or mutant 1 μM; anti-cdB3 antibody", "outline": "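Purified GST-ankyrin was immobilized on glutathione beads and incubated 2 h with His6-tagged wild-type or mutant cdB3 expressed in E. coli. Beads were washed 3x with binding buffer, and captured cdB3 was quantified by dot blot with a locally prepared polyclonal anti-cdB3 antibody.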"}, "GST-D3D4-ankyrin [5]": {"system": "GST-D3D4-ankyrin", "type": "binding, human", "details": "increasing concentrations of GST-D3D4-ankyrin; anti-ankyrin polyclonal antibodies"}, "[6]": {"system": "glyceraldehyde-3-phosphate dehydrogenase (GAPDH)", "details": "2 μg/mL GAPDH, 2 min at room temperature, pH 7.0; 10 mM imidazole acetate; absorbance change at 340 nm"}, "GST-D3D4-ankyrin [7]": {"system": "GST-D3D4-ankyrin", "test": "His-tag pull-down on Co2+-NTA agarose, bound GST-D3D4-ankyrin by GST activity", "type": "binding, human", "details": "immobilized cdB3 variants, pH 8.0, n=2", "outline": "(§1)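 His6-tagged cdB3 (wild type or loop-deletion mutant) and GST-D3D4 ankyrin (wild type or charge-reversal mutant) were expressed in E. coli BL21(DE3)pLysS and purified. cdB3 was incubated at 4°C with increasing GST-ankyrin in pH 8.0 phosphate/KCl/imidazole buffer with 10% sucrose, 1 mg/ml BSA and PMSF. Complexes were captured on Co2+-NTA beads for 2 h, washed 3x and eluted with 250 mM imidazole. Equal cdB3 loading was checked by anti-cdB3 blot, and bound ankyrin was quantified by GST activity.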"}, "cdB3": {"system": "cdB3", "test": "Binding of native or mutated GST-D3D4 ankyrin to His-tagged cdB3", "parameters": "species or system human", "details": "GST activity, n=2", "outline": "as §1"}}, "note": "Numbering of substitutions follows the chain as printed. Names may count otherwise. “Also recorded” adds a separate entry of the source. Where a SMILES comes first, the peptide text is derived from it. Bridges are numbered along the chain shown (N, C = ends). Where no end group is shown, it is not given here."}
{"molecule": "CSCC[C@@H]1NC(=O)[C@H](C(C)C)NC(=O)[C@H](CC(C)C)NC(=O)[C@H](CCC(=O)O)NC(=O)[C@@H](N)CSSC[C@@H](C(=O)O)NC(=O)[C@H](CC(C)C)NC(=O)[C@H](CCC(=O)O)NC(=O)[C@H](CCC(N)=O)NC(=O)[C@H](CC(N)=O)NC(=O)[C@H](CCCCN)NC(=O)[C@H](CCC(=O)O)NC(=O)[C@H](CC(=O)O)NC1=O", "note": "[cyclized peptide] (HELM PEPTIDE1{C.E.L.V.M.D.E.K.N.Q.E.L.C}$PEPTIDE1,PEPTIDE1,1:R3-13:R3$$$V2.0; N-terminus and C-terminus assumed)", "values": [{"measurement": "effect on membrane deformability (in words)", "setting": "human erythrocyte ghosts [1]", "result": "compromised membrane deformability"}, {"measurement": "effect on red cell membrane morphology (in words)", "setting": "human erythrocyte ghosts [2]", "result": "membrane blebbing and a gradual decrease in membrane surface area; also recorded: extensive vesiculation at higher peptide concentrations"}]}
{"molecule": "B1", "values": [{"measurement": "stoichiometry N", "setting": "AUC", "result": 2}]}
{"molecule": "B2", "values": [{"measurement": "Kd", "setting": "[3]", "result": "~0.4", "unit": "µM"}]}
{"molecule": "CELVMDEKNQELC (disulfide 1-13)", "note": "[cyclized loop 1 peptide (residues 63–73 of cdB3 with a cysteine at each end, disulfide-bonded)]", "values": [{"measurement": "IC50", "setting": "[4]", "result": "~15", "unit": "µM"}]}
{"molecule": "CELVMDEKNQELC", "note": "[linear loop 1 peptide (residues 63–73 of cdB3 with a cysteine at each end, reduced)]", "values": [{"measurement": "IC50", "setting": "[4]", "result": 55, "unit": "µM"}]}
{"molecule": "B3", "values": [{"measurement": "affinity for immobilized GST-ankyrin by dot blot (in words)", "setting": "GST-ankyrin", "result": "strong affinity"}, {"measurement": "GST-ankyrin binding by dot blot (in words)", "setting": "GST-D3D4-ankyrin [5]", "result": "usual prominent binding"}, {"measurement": "inhibition of GAPDH", "setting": "[6]", "result": 90, "unit": "%"}]}
{"molecule": "B4", "values": [{"measurement": "affinity for GST-ankyrin (in words)", "setting": "GST-D3D4-ankyrin [7]", "result": "no affinity could be detected"}]}
{"molecule": "B5", "values": [{"measurement": "affinity for GST-ankyrin (in words)", "setting": "GST-D3D4-ankyrin [7]", "result": "no affinity could be detected"}]}
{"molecule": "B6", "values": [{"measurement": "affinity for immobilized GST-ankyrin by dot blot (in words)", "setting": "GST-ankyrin", "result": "no affinity for ankyrin"}]}
{"molecule": "B7", "values": [{"measurement": "affinity of mutated ankyrin for cdB3 (in words)", "setting": "cdB3; N601D, K611E, Q634E, E645K mutant", "result": "unable to bind cdB3"}]}
{"molecule": "B8", "values": [{"measurement": "Kd", "setting": "cdB3; read-out: apparent dissociation constant of ankyrin for cdB3", "result": "~0.4", "unit": "µM"}]}
